Values after ≈ are worked out from the molar mass of the structure shown.
Tests used:
Erythrocyte = experiment: Anti-inflammatory activity in human RBC assessed as inhibition of hypotonic solution-induced hemolysis after 10 mins by spectrophotometric method; format: functional, cell-based
Procedure, shortened: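 Heparinized blood from one healthy donor (no NSAIDs for 2 weeks), washed in 0.9% saline, made into 40% (v/v) RBC stock in 10 mM sodium phosphate/154 mM NaCl, pH 7.4. Stock mixed with hypotonic buffer (50 mM NaCl, 10 mM phosphate, pH 7.4) plus sample at 20–100 μg mL–1. Incubated at room temperature, centrifuged, supernatant absorbance at 540 nm, % haemolysis inhibition versus blank.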

[1] = Inhibition of H+/K+-ATPase in sheep stomach parietal cells assessed as reduction in inorganic phosphate liberation using ATP as substrate measured after 10 to 15 mins; conditions: Ovis aries
Procedure, shortened: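 Enzyme came from sheep fundic mucosal scrapings, homogenized in sucrose/EGTA/Hepes-Tris buffer pH 7.4, then subcellular fractionation. Basal medium: 2 mmol L–1 ATP, 50 mmol L–1 Tris-HCl pH 7.5, with K+ and HCO3 stimulation. Reaction started with ATP, run at 37 °C and stopped with cold 20% TCA. Released Pi read by Fiske–Subbarow at 660 nm. Values are means of three determinations.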

Compound | IC50 (Erythrocyte) | IC50 [1]
CCCCCC/C=N/Nc1nc2cccc(C)c2s1 | 82.2 µg/mL (≈ 298 µM) | 72.1 µg/mL (≈ 262 µM)
Cc1cccc2nc(N/N=C/c3cccs3)sc12 | 28.7 µg/mL (≈ 105 µM) | 30.4 µg/mL (≈ 111 µM)
CC/C=N/Nc1nc2cccc(C)c2s1 | 78.5 µg/mL (≈ 358 µM) | 80.2 µg/mL (≈ 366 µM)
Cc1cccc2nc(N/N=C/c3cc4ccccc4[nH]3)sc12 | 30.2 µg/mL (≈ 98.5 µM) | 28.1 µg/mL (≈ 91.8 µM)
Cc1cccc2nc(N/N=C/c3ccco3)sc12 | 50.1 µg/mL (≈ 195 µM) | 38.3 µg/mL (≈ 149 µM)
Cc1cccc2nc(N/N=C/c3ccc[nH]3)sc12 | 46.2 µg/mL (≈ 180 µM) | 42.6 µg/mL (≈ 166 µM)
Cc1cccc2nc(N/N=C/CC(C)C)sc12 | 90.7 µg/mL (≈ 367 µM) | 82.2 µg/mL (≈ 332 µM)
Cc1cccc2nc(N/N=C\c3ccc(Br)cc3Br)sc12 | 10.1 µg/mL (≈ 23.8 µM) | 66.1 µg/mL (≈ 156 µM)
Cc1cccc2nc(N/N=C\c3ccc(O)cc3O)sc12 | 58.2 µg/mL (≈ 194 µM) | 14.1 µg/mL (≈ 47.2 µM)
Cc1cccc2nc(N/N=C\c3ccncc3)sc12 | 54.2 µg/mL (≈ 202 µM) | 40.2 µg/mL (≈ 150 µM)
Cc1cccc2nc(N/N=C\c3ccc(Br)cc3)sc12 | 20.1 µg/mL (≈ 58 µM) | 60.1 µg/mL (≈ 174 µM)
Cc1cccc2nc(N/N=C\c3ccccc3)sc12 | 80.1 µg/mL (≈ 300 µM) | 84.1 µg/mL (≈ 315 µM)
Cc1cccc2nc(N/N=C\c3ccc([N+](=O)[O-])cc3[N+](=O)[O-])sc12 | 12.7 µg/mL (≈ 35.7 µM) | 80.6 µg/mL (≈ 226 µM)
COc1ccc(/C=N\Nc2nc3cccc(C)c3s2)cc1O | 56.2 µg/mL (≈ 179 µM) | 26.2 µg/mL (≈ 83.6 µM)
COc1cc(/C=N\Nc2nc3cccc(C)c3s2)cc(Br)c1O | 56.4 µg/mL (≈ 144 µM) | 42.1 µg/mL (≈ 107 µM)
Cc1cccc2nc(N/N=C\c3ccc([N+](=O)[O-])cc3)sc12 | 24.1 µg/mL (≈ 77.1 µM) | 72.2 µg/mL (≈ 231 µM)

Compound | IC50 (Erythrocyte) | IC50 [1]
Cc1cccc2nc(N/N=C\c3ccc(Oc4ccccc4)cc3)sc12 | 60.9 µg/mL (≈ 169 µM) | 56.4 µg/mL (≈ 157 µM)
Cc1ccc(/C=N\Nc2nc3cccc(C)c3s2)cc1 | 54.3 µg/mL (≈ 193 µM) | 34.2 µg/mL (≈ 121 µM)
Cc1cccc2nc(N/N=C\c3cc(O)c(O)c(O)c3)sc12 | 68.6 µg/mL (≈ 217 µM) | 8.99 µg/mL (≈ 28.5 µM)
Cc1cccc2nc(N/N=C\c3ccc(O)cc3)sc12 | 60 µg/mL (≈ 212 µM) | 26.3 µg/mL (≈ 92.9 µM)
Cc1cccc2nc(N/N=C\c3ccc(F)cc3F)sc12 | 16.1 µg/mL (≈ 53.2 µM) | 70.6 µg/mL (≈ 233 µM)
COc1ccc(/C=N\Nc2nc3cccc(C)c3s2)c(OC)c1 | 68.1 µg/mL (≈ 208 µM) | 20.4 µg/mL (≈ 62.2 µM)
COc1ccc(/C=N\Nc2nc3cccc(C)c3s2)cc1Br | 58.6 µg/mL (≈ 156 µM) | 54.4 µg/mL (≈ 145 µM)
Cc1cccc2nc(N/N=C\c3ccc(F)cc3)sc12 | 32.1 µg/mL (≈ 113 µM) | 66.1 µg/mL (≈ 232 µM)
Cc1cccc2nc(N/N=C\c3ccc(Cl)cc3)sc12 | 28.7 µg/mL (≈ 95.2 µM) | 68.2 µg/mL (≈ 226 µM)
Cc1cccc2nc(N/N=C\c3ccc(Cl)cc3Cl)sc12 | 18.2 µg/mL (≈ 54 µM) | 68.9 µg/mL (≈ 205 µM)
Cc1cccc2nc(N/N=C\c3ccc(O)c(Br)c3)sc12 | 52.4 µg/mL (≈ 145 µM) | 48.1 µg/mL (≈ 133 µM)
COc1cc(/C=N\Nc2nc3cccc(C)c3s2)cc(OC)c1OC | 74.6 µg/mL (≈ 209 µM) | 12.8 µg/mL (≈ 35.7 µM)
COc1cc(/C=N\Nc2nc3cccc(C)c3s2)ccc1OCc1ccccc1 | 66.2 µg/mL (≈ 164 µM) | 42.9 µg/mL (≈ 106 µM)
COc1ccc(/C=N\Nc2nc3cccc(C)c3s2)cc1 | 72.7 µg/mL (≈ 244 µM) | 30.4 µg/mL (≈ 102 µM)
COc1ccc2c(c1)c(CC(=O)O)c(C)n2C(=O)c1ccc(Cl)cc1 [INDOMETHACIN] | 40 µg/mL (≈ 112 µM) | –
COc1ccc2[nH]c([S+]([O-])Cc3ncc(C)c(OC)c3C)nc2c1 (configuration not stated) [OMEPRAZOLE] | – | 46.1 µg/mL (≈ 134 µM)

Source: ChEMBL document CHEMBL4261521, “Synthesis of benzo[d]thiazole-hydrazone analogues: molecular docking and SAR studies of potential H+/K+ ATPase inhibitors and anti-inflammatory agents” (Medchemcomm, 2017)
